Columns and labels:
[1] = molecular target: T1, GABA-A receptor; alpha-5/beta-3/gamma-2 (Homo sapiens, UniProt P18507+P28472+P31644); experiment: Displacement of [3H]Ro-151788 from recombinant human GABA-Aalpha5 receptor plus beta3gamma2; format: protein-complex assay
T1 sequence (P18507 whole entry): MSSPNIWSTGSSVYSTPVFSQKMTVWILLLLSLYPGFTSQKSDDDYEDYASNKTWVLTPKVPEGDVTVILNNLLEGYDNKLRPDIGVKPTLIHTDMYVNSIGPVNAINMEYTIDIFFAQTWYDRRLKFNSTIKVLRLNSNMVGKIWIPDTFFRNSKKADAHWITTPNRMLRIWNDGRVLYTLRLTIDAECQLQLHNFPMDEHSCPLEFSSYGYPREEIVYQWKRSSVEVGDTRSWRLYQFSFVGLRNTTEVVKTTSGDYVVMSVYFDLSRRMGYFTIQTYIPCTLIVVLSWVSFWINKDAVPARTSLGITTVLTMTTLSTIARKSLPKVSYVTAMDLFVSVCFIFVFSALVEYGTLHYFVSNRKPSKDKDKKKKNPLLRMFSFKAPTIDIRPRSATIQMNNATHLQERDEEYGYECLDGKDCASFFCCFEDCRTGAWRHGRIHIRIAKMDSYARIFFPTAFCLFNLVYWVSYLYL
T1 sequence (P28472 whole entry): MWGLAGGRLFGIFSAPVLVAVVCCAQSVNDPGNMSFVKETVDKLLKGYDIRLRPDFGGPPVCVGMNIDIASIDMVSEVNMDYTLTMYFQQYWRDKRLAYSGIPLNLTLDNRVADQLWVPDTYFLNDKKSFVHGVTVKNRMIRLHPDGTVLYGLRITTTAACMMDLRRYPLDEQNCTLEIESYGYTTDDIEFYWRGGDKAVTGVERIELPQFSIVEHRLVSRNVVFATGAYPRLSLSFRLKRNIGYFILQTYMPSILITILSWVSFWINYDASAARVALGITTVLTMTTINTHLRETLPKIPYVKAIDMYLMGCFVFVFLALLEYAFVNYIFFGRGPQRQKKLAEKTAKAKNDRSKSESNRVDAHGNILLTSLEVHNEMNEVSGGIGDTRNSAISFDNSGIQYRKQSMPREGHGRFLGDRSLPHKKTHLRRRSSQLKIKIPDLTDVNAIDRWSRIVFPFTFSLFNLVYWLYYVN
T1 sequence (P31644 whole entry): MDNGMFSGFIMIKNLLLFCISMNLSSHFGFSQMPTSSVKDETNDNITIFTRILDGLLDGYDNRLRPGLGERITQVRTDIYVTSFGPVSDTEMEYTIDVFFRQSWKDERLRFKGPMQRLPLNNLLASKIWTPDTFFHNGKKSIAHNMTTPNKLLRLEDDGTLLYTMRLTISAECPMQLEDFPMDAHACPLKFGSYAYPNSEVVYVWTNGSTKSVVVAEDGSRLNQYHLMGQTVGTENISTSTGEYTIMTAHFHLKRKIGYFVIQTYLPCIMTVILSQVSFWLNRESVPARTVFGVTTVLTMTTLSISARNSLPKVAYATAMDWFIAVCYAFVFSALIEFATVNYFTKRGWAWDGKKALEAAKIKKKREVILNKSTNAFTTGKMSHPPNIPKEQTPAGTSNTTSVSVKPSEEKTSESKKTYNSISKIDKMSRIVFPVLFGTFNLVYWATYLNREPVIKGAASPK
How it was run: (§1)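 Benzodiazepine-site binding on stably transfected αxβ3γ2 receptors (x = 1, 2, 3 or 5). Inhibition curves run with [3H]Ro15-1788 at roughly twice its Kd. Ki derived by Cheng-Prusoff equation. Mean of three to six determinations.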

[2] = Oral bioavailability in rat; format: ADME, organism-based; settings: in vivo
How it was run: (§2)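 Pharmacokinetics from six animals per species: three dosed iv and three dosed po.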

[3] = molecular target: T2, GABA-A receptor; alpha-1/beta-3/gamma-2 (Homo sapiens, UniProt P14867+P18507+P28472); experiment: Displacement of [3H]Ro-151788 from recombinant human GABA-Aalpha1 receptor plus beta3gamma2; format: protein-complex assay; how it was run: as §1
T2 sequence (P14867 whole entry): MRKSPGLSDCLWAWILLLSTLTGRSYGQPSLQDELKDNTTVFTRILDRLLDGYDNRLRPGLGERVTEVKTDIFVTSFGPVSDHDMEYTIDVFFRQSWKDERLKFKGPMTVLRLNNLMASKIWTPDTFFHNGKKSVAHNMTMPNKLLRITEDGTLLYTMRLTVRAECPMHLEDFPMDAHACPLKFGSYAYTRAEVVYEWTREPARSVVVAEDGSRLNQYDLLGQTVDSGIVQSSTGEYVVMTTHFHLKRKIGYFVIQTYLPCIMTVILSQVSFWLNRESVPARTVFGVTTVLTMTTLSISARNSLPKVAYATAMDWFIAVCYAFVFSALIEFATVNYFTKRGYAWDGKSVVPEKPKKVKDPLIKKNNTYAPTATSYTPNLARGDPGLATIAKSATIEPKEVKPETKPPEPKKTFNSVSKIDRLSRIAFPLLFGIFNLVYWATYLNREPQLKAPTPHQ
T2 sequence (P18507 whole entry): T1 sequence (P18507 whole entry)
T2 sequence (P28472 whole entry): T1 sequence (P28472 whole entry)

[4] = Plasma clearance in rat; format: ADME, organism-based; how it was run: as §2
[5] = Stability in dog assessed as liver microsomal turnover; format: ADME, Canis lupus familiaris; settings: liver microsomes, read-out: Stability
How it was run: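 Test compound at 1 µM, with diazepam as control, incubated 0.25 h with pooled liver microsomes at 0.5 mg/mL protein. Compound remaining quantified by LC/MS/MS. Turnover is the mean of three determinations.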

[6] = molecular target: T3, GABA-A receptor; alpha-2/beta-3/gamma-2 (Homo sapiens, UniProt P18507+P28472+P47869); experiment: Displacement of [3H]Ro-151788 from recombinant human GABA-Aalpha2 receptor plus beta3gamma2; format: protein-complex assay; how it was run: as §1
T3 sequence (P18507 whole entry): T1 sequence (P18507 whole entry)
T3 sequence (P28472 whole entry): T1 sequence (P28472 whole entry)
T3 sequence (P47869 whole entry): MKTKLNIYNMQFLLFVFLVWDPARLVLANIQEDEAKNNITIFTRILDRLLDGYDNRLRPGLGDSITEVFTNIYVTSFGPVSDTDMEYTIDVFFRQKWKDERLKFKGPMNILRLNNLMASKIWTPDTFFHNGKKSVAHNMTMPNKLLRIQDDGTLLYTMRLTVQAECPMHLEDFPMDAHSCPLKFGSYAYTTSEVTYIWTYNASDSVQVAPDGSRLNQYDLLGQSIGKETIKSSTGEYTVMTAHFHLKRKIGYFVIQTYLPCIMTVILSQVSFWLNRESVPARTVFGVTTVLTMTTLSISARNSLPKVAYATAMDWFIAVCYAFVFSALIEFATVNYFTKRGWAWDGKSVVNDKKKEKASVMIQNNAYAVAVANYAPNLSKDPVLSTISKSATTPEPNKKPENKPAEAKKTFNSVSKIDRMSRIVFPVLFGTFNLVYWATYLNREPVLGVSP

[7] = Oral bioavailability in dog; format: ADME, organism-based, Canis lupus familiaris; settings: in vivo; how it was run: as §2
[8] = Half life in dog; format: ADME, organism-based, Canis lupus familiaris; settings: in vivo; how it was run: as §2
[9] = Plasma clearance in dog; format: ADME, organism-based, Canis lupus familiaris; how it was run: as §2
[10] = Plasma clearance in Rhesus monkey; format: ADME, organism-based, Macaca mulatta; how it was run: as §2

SMILES	Ki [1] [nM]	bioavailability [2] [%]	Ki [3] [nM]	clearance [4] [L/h/kg]	metabolised [5] [%]	Ki [6] [nM]	bioavailability [7] [%]	half-life [8] [h]	clearance [9] [L/h/kg]	clearance [10] [L/h/kg]
Fc1cnc(-c2cc(-c3ccc(F)c(-c4ncccc4F)c3)cnn2)c(F)c1	2.8	100	0.5	0.18						
Fc1cnc(-c2cc(-c3cnnc(-c4c(F)cc(F)cc4F)c3)ccc2F)c(F)c1	5.1		2.6		0	4.6				
Fc1cnc(-c2cc(-c3ccc(F)c(-c4ncc(F)cc4F)c3)cnn2)c(F)c1	12.1	88	1.5	0.078	8	10.9	40	15	0.234	
Fc1cnc(-c2cc(-c3cnnc(-c4c(F)cncc4F)c3)ccc2F)c(F)c1	6	50	1.8	3.54	4		72	3.9	1.02	0.36

Source: ChEMBL document CHEMBL1146073, “A pyridazine series of alpha2/alpha3 subtype selective GABA A agonists for the treatment of anxiety” (J Med Chem, 2006)
